Data from ChEMBL document CHEMBL3393048, “Discovery of potent cytotoxic ortho-aryl chalcones as new scaffold targeting tubulin and mitosis with affinity-based fluorescence” (J Med Chem, 2014).
Calls of active or inactive are those of the source. The calls are words filed in the database; no cut-off is given here.

Experiments:
[1] = test system: A549; assay: Induction of apoptosis in human A549 cells assessed as viable cells at 1 uM after 48 hrs by Annexin V-FITC/propidium iodide staining-based flow cytometry (reference value: 99.37%); format: functional; details: A549, 48 h, read-out: Activity
[2] = test system: A549; assay: Induction of apoptosis in human A549 cells assessed as viable cells at 0.75 uM after 48 hrs by Annexin V-FITC/propidium iodide staining-based flow cytometry (reference value: 99.37%); format: functional; details: A549, 48 h, read-out: Activity
[3] = test system: A549; assay: Induction of apoptosis in human A549 cells assessed as early apoptotic cells at 1 uM after 48 hrs by Annexin V-FITC/propidium iodide staining-based flow cytometry (reference value: 0.47%); format: functional
[4] = test system: A549; assay: Induction of apoptosis in human A549 cells assessed as necrotic cells at 1 uM after 48 hrs by Annexin V-FITC/propidium iodide staining-based flow cytometry (reference value: 0.06%); format: functional
[5] = Antiproliferative activity against human HCT8 cells after 48 hrs by SRB method; format: functional, cell-based; details: HCT-8, 48 h
Method in brief: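 SRB assay. Cells in DMEM high glucose with 10% FBS were seeded at 5000/well and grown 24 h; a day-0 plate was fixed at that point. Compounds were added in triplicate for 48 h. IC50 came from nonlinear regression of dose–response curves from at least two independent experiments.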

[6] = test system: A549; assay: Drug resistance index, ratio of IC50 for cis-platinum-resistant human A549 cells to IC50 for human A549 cells; format: functional
Method in brief: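 Drug resistance index = IC50 in the resistant line / IC50 in its parental line. […] Pairs: A549/CDDP vs A549, MCF-7/DOX vs MCF-7, A2780/TAX vs A2780, HCT-8/VCT vs HCT-8.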

[7] = test system: A549; assay: Induction of apoptosis in human A549 cells assessed as total apoptotic cells at 1 uM after 48 hrs by Annexin V-FITC/propidium iodide staining-based flow cytometry; format: functional
[8] = biological target: T1, Tubulin (Homo sapiens) (UniProt P68371+Q9H4B7+P0DPH7+P68366+Q13509+Q71U36+P04350+Q3ZCM7+P07437+P68363+Q9BQE3+Q6PEY2+Q13885+Q9BVA1+Q9BUF5); assay: Binding affinity to tubulin (unknown origin) at 4 uM after 30 mins by fluorescence assay; format: protein-complex assay
Method in brief: (§1)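 Intrinsic fluorescence on tubulin binding. Compounds were mixed with tubulin (4 μM or 8 μM) in general tubulin buffer and incubated 30 min. Readings were excitation 430/emission 510 nm or excitation 365/emission 465 nm, with kinetic reads from mixing. ΔF = stable emission minus tubulin-only fluorescence. Optimal wavelengths were set by wavelength scanning.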

[9] = biological target: T1, Tubulin (Homo sapiens); assay: Binding affinity to tubulin (unknown origin) after 30 mins by fluorescence assay; format: protein-complex assay; method in brief: as §1
[10] = test system: A549; assay: Induction of apoptosis in human A549 cells assessed as late apoptotic cells at 0.5 uM after 48 hrs by Annexin V-FITC/propidium iodide staining-based flow cytometry (reference value: 0.10%); format: functional
[11] = test system: A549; assay: Induction of apoptosis in human A549 cells assessed as necrotic cells at 0.5 uM after 48 hrs by Annexin V-FITC/propidium iodide staining-based flow cytometry (reference value: 0.06%); format: functional
[12] = test system: A549; assay: Induction of apoptosis in human A549 cells assessed as early apoptotic cells at 0.75 uM after 48 hrs by Annexin V-FITC/propidium iodide staining-based flow cytometry (reference value: 0.47%); format: functional
[13] = test system: A549; assay: Induction of apoptosis in human A549 cells assessed as necrotic cells at 0.75 uM after 48 hrs by Annexin V-FITC/propidium iodide staining-based flow cytometry (reference value: 0.06%); format: functional

**Q.** For `CN(C)c1ccc(/C=C/C(=O)c2ccccc2-c2ccc(F)cc2)cc1`, which viability at 1 µM [1] is on record?
**A.** 8.21%

**Q.** And the viability at 0.75 µM [2]?
**A.** 8.57%

**Q.** And the Activity [3]?
**A.** 41.02%

**Q.** What about the Activity [4] of the same compound?
**A.** 7.91%

**Q.** What about the IC50 [5] of the same compound?
**A.** 130 nM

**Q.** And the “Ratio IC50” value [6]?
**A.** 1.6

**Q.** What about the Activity [7] of the same compound?
**A.** 83.88%

**Q.** And the Activity [8]?
**A.** Active

**Q.** And the Activity [9]?
**A.** Dose-dependent effect

**Q.** And the Activity [10]?
**A.** 41.85%

**Q.** What about the Activity [11] of the same compound?
**A.** 11.95%

**Q.** And the Activity [12]?
**A.** 36.61%

**Q.** What about the Activity [13] of the same compound?
**A.** 9.38%
